Data set [1] can be described thus: Therapeutic index, IC50 for human H9 cells to EC50 for HIV1 3B. It counts as cell-based. Conditions: read-out: Ratio IC50/EC50.
The test system of the next data set is H9. In words: Cytotoxicity against human H9 cells after 3 days. Format: cell-based. The settings on record: H9, 72 h. A digest of the protocol: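 Uninfected H9 lymphocytes cultured with an equal volume of compound dilution for 3 days at 37°. Cell density then counted; IC50 = concentration inhibiting lymphocyte growth by 50%.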
Data set [2] concerns Human immunodeficiency virus 1. Briefly: Antiviral activity against HIV1 3B in human H9 cells assessed as inhibition of viral replication after 3 days by p24 antigen capture assay. It counts as functional, organism-based. Conditions: Human immunodeficiency virus 1, 3B, H9, 72 h. A digest of the protocol: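 H9 lymphocytes (1 × 10^7 cells/ml) exposed to HIV-1 IIIB for 1 h at 37°, washed free of unadsorbed virus, resuspended at […] and mixed with an equal volume of compound dilution; 3 days at 37°. Infection read by p24 antigen capture, at four concentrations relative to infected untreated cultures; EC50 = concentration inhibiting replication by 50%.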

The target of data set [3] is Protein kinase C beta type (Homo sapiens, UniProt P05771). Briefly: Inhibition of PKC beta2. A digest of the protocol: (§1)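 Purified PKC isoenzyme (20 ng) starts the reaction. Mix: phosphatidylserine 40 µg/ml/diacylglycerol 1.76 µg/ml vesicles, 20 mM HEPES pH 7.5, 10 mM MgCl2, 200 µg/ml histone substrate, 100 µM CaCl2, 47.5 µM EGTA, 20 µM [32P]ATP; compounds in DMSO. 10 min at 30°, stopped with cold TCA plus BSA, precipitate filtered and scintillation-counted.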

Data set [4] has as its target T1, Protein kinase C epsilon type (Homo sapiens, UniProt Q02156).
T1 sequence (Q02156 whole entry): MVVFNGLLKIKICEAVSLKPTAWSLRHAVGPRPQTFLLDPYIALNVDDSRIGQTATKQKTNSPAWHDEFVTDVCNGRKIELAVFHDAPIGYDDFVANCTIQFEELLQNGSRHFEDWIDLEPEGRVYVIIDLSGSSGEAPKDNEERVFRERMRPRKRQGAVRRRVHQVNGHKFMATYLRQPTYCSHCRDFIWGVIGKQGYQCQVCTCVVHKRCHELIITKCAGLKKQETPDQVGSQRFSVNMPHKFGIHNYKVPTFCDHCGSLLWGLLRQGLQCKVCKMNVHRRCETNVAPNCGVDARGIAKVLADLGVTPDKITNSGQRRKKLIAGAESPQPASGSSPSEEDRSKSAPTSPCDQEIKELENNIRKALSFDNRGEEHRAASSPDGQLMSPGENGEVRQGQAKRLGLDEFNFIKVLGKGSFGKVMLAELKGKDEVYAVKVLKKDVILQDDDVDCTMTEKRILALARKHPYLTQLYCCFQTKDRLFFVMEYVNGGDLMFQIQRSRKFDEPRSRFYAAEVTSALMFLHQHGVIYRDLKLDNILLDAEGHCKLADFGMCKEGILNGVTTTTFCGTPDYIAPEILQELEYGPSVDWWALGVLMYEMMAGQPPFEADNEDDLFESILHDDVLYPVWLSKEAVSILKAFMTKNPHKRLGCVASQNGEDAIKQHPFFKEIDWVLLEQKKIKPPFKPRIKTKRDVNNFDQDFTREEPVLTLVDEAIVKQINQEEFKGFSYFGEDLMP
In words: Inhibition of PKC epsilon. A digest of the protocol: as §1

For data set [5], the target named is Protein kinase C delta type (Homo sapiens, UniProt Q05655). Briefly: Inhibition of PKC delta. A digest of the protocol:
as §1

For data set [6], the target named is Protein kinase C gamma type (Homo sapiens, UniProt P05129). Briefly: Inhibition of PKC gamma. A digest of the protocol: as §1

A value given as a limit tells only on which side of the number the result lay.

By IC50 is commonly meant the concentration needed to halve the response being measured. Higher therefore signals weaker potency. As usually defined, the EC50 is the midpoint of the concentration-response curve.

Chain of Protein kinase C beta type (P05771 whole entry): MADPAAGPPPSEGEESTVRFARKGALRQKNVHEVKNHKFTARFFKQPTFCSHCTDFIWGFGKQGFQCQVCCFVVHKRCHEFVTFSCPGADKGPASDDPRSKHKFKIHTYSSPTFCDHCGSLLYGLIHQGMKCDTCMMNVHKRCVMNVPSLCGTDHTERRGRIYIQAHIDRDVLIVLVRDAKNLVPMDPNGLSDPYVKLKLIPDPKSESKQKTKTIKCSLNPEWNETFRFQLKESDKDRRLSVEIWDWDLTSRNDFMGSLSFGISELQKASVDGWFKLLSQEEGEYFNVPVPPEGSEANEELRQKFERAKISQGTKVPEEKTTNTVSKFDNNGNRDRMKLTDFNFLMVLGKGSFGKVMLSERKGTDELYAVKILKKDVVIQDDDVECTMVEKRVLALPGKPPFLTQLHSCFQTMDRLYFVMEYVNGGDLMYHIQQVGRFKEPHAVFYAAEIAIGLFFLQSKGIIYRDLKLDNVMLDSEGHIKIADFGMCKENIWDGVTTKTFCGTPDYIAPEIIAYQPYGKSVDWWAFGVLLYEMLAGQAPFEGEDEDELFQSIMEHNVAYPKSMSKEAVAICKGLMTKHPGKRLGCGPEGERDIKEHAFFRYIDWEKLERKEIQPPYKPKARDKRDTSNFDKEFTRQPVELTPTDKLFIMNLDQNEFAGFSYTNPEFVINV
Chain of Protein kinase C delta type (Q05655 whole entry): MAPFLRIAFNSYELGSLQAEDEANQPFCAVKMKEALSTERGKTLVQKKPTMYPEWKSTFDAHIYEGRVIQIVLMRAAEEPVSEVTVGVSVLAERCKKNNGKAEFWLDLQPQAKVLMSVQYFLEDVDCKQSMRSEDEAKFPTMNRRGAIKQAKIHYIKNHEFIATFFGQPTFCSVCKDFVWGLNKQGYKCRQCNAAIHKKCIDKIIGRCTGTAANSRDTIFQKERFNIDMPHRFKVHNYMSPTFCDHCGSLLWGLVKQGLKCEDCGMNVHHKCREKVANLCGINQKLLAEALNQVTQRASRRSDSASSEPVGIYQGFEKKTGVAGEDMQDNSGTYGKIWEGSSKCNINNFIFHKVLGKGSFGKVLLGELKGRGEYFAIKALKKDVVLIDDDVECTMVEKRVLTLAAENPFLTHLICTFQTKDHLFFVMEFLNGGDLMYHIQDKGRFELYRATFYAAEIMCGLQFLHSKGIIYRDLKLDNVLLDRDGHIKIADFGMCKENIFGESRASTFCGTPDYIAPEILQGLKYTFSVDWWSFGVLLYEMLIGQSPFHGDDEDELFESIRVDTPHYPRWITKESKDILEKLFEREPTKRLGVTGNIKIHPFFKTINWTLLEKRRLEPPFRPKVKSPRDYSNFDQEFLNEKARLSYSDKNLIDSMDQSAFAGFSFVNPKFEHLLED

On to `C=C(C)[C@@H]1CC[C@]2(C(=O)O)CC[C@]3(C)[C@H](CC[C@@H]4[C@@]5(C)CC[C@H](OC(C)=O)C(C)(C)[C@@H]5CC[C@]43C)[C@@H]12`, for which the selectivity ratio in data set [1] was determined as 0.8. For the same molecule, the IC50 in the data set with H9 is 20 µM; in data set [3], over 150 µM; in data set [4], over 150 µM. Besides, the EC50 in data set [2] turned out to be 25 µM.

`C=C(C)[C@@H]1CC[C@]2(C(=O)O)CC[C@]3(C)[C@H](CC[C@@H]4[C@@]5(C)CC[C@H](OC(=O)CCC(=O)O)C(C)(C)[C@@H]5CC[C@]43C)[C@@H]12`: the selectivity ratio in data set [1] amounted to 4. Also, the IC50 is 49 µM in data set [5], 16 µM in the data set on H9, over 150 µM in data set [3] and over 150 µM in data set [4]. Besides, in data set [2], the EC50 worked out at 4 µM.

Turning to `C=C(C)[C@@H]1CC[C@]2(C(=O)O)CC[C@]3(C)[C@H](CC[C@@H]4[C@@]5(C)CC[C@H](OC(=O)/C=C/C)C(C)(C)[C@@H]5CC[C@]43C)[C@@H]12`, the selectivity ratio in data set [1] came to 2.5. Besides, the 50% inhibitory concentration (IC50) in the data set with H9 was 48 µM; in data set [3], over 150 µM; in data set [4], over 150 µM. Also, the EC50 in data set [2] was determined as 19 µM.

Take `C=C(C)[C@@H]1CC[C@]2(C(=O)O)CC[C@]3(C)[C@H](CC[C@@H]4[C@@]5(C)CC[C@H](OS(=O)(=O)O)C(C)(C)[C@@H]5CC[C@]43C)[C@@H]12`: the IC50 was 37 µM in data set [6], 35 µM in the data set with H9, over 150 µM in data set [3] and over 150 µM in data set [4]. Besides, the selectivity ratio in data set [1] is 1.7. Also, in data set [2], the 50% effective concentration (EC50) was 20 µM.

On to `C=C(C)[C@@H]1CC[C@]2(C(=O)OCC(=O)OC)CC[C@]3(C)[C@H](CC[C@@H]4[C@@]5(C)CC[C@H](O)C(C)(C)[C@@H]5CC[C@]43C)[C@@H]12`, for which the selectivity ratio in data set [1] is 1.5. Also, the figures for the IC50 (in the data set with H9; in data set [3]; in data set [4]) were 26 µM, over 150 µM and over 150 µM, respectively. For the same molecule, in data set [2], the EC50 came out at 17 µM.

As to `C=C(C)[C@@H]1CC[C@]2(C(=O)O)CC[C@]3(C)[C@H](CC[C@@H]4[C@@]5(C)CC[C@H](OC(=O)c6ccccc6)C(C)(C)[C@@H]5CC[C@]43C)[C@@H]12`, the concentration for half-maximal inhibition (IC50) in data set [6] was 74 µM; in the data set with H9, 15 µM; in data set [3], over 150 µM; in data set [4] it was over 150 µM. The selectivity ratio in data set [1] came out at 1. The concentration for a half-maximal effect (EC50) in data set [2] was found to be 15 µM.

Turning to `C=C(C)[C@@H]1CC[C@]2(C(=O)O)CC[C@]3(C)[C@H](CC[C@@H]4[C@@]5(C)CC[C@H](O)C(C)(C)[C@@H]5CC[C@]43C)[C@@H]12` [BETULINIC ACID], the half-maximal effective concentration (EC50) in data set [2] came out at 1.4 µM. Moreover, the half-inhibitory concentration (IC50) in data set [3] and in data set [4] was over 150 µM each time.

For the molecule `C=C(C)[C@@H]1CC[C@]2(CO)CC[C@]3(C)[C@H](CC[C@@H]4[C@@]5(C)CC[C@H](O)C(C)(C)[C@@H]5CC[C@]43C)[C@@H]12` [BETULIN], the selectivity ratio in data set [1] was determined as 1.9. In addition, the IC50 with H9 is 45 µM; in data set [3] it was over 150 µM; in data set [4], over 150 µM. Further, in data set [2], the 50% effective concentration (EC50) worked out at 23 µM.

For the molecule `CC(C)[C@@H]1CC[C@]2(C(=O)O)CC[C@]3(C)C(CCC4[C@@]5(C)CC[C@H](O)C(C)(C)C5CC[C@]43C)C12` (stereo partly drawn) [DIHYDROBETULINIC ACID], in data set [1], the selectivity ratio came out at 14. Further, the 50% inhibitory concentration (IC50) in data set [5] was 46 µM; in data set [3] it was over 150 µM; in data set [4], over 150 µM. Moreover, the EC50 in data set [2] stood at 0.9 µM.

Turning to `CC(=O)[C@@H]1CC[C@]2(C(=O)O)CC[C@]3(C)[C@H](CC[C@@H]4[C@@]5(C)CC[C@H](O)C(C)(C)[C@@H]5CC[C@]43C)[C@@H]12` [PLATANIC ACID], in data set [1], the selectivity ratio came to 13. Also, the results for the IC50 (with H9; in data set [3]; in data set [4]) were 90 µM, over 150 µM and over 150 µM, respectively. Also, the EC50 in data set [2] is 6.5 µM.

With `Cc1cn([C@H]2C[C@H](N=[N+]=[N-])[C@@H](CO)O2)c(=O)[nH]c1=O` [ZIDOVUDINE], the half-inhibitory concentration (IC50) in data set [3] and in data set [4] was over 150 µM each time.
